# Measured values as given in ChEMBL document CHEMBL3817826, “H2S-Donating Doxorubicins May Overcome Cardiotoxicity and Multidrug Resistance” (J Med Chem, 2016).
# Active and inactive are the calls of the source. The rule behind the calls is not given here.
# What was measured:
# [1] = molecular target: DNA topoisomerase 2-alpha (Homo sapiens) (UniProt P11388); experiment: Inhibition of human topoisomerase 2-mediated DNA cleavage at 5 uM using supercoiled pHOT1 plasmid as substrate by agarose gel electrophoresis
# Sequence of DNA topoisomerase 2-alpha (Homo sapiens) (P11388 whole entry): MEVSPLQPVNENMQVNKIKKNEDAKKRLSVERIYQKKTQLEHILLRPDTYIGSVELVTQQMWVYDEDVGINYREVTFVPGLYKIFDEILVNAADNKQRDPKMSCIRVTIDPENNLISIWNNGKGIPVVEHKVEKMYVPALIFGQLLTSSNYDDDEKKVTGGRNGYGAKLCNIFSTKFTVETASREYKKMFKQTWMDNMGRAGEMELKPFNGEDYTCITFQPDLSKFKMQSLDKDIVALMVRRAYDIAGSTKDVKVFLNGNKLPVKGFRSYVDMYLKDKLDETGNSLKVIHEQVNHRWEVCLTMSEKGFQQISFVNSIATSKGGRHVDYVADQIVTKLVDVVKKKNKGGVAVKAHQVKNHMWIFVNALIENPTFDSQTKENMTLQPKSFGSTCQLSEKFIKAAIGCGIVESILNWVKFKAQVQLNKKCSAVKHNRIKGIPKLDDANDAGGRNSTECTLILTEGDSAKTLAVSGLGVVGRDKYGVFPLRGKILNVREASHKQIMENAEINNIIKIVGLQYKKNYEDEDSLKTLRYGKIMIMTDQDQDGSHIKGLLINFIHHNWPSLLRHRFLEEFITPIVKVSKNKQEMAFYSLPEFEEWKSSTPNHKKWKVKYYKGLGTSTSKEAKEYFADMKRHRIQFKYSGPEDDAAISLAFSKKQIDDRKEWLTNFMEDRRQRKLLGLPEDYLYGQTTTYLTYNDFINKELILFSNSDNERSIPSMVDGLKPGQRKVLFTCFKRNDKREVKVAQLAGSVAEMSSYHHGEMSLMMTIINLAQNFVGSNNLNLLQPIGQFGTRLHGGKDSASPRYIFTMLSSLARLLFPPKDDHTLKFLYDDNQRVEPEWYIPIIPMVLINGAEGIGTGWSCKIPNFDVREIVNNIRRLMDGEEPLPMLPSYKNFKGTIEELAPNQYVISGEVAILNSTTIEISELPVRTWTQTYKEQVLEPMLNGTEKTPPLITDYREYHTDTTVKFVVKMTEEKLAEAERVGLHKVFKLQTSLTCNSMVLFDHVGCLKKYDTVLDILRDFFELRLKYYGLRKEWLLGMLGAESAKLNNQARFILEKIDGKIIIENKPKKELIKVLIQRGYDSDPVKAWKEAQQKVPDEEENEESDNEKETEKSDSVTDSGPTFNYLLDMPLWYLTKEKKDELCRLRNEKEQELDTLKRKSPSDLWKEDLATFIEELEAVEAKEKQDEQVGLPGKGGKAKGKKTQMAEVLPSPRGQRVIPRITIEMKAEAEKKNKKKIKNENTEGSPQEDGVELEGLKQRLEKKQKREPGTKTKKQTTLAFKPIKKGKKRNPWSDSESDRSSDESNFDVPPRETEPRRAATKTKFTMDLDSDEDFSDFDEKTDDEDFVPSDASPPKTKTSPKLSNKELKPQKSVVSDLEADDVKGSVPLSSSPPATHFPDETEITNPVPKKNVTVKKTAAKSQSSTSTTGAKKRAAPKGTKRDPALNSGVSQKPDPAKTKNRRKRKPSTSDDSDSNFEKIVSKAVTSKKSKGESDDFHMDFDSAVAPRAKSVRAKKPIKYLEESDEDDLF
# [2] = Stability of compound in pre-heated IMDM at 200 uM at 37 degC by RP-HPLC analysis; format: physicochemical
# How it was run: (§1)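 10 mM DMSO stock diluted into medium pre-warmed to 37 °C, giving 200 μM final, then incubated at 37 °C. Aliquots diluted 1:1 with acetonitrile/0.1% HCOOH, filtered and run on RP-HPLC, quantified against 1–200 μM standards. t1/2 from one-phase exponential decay fit, at least triplicate.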
# [3] = Induction of H2S release from compound in IMDM at 100 uM incubated for 1 to 24 hrs using DNS-Az by fluorimetric assay-based HPLC analysis; format: physicochemical
# How it was run: (§2)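 Compound at 200 μM initial (half concentration for two low-solubility compounds) in medium or human serum at 37 °C with dansyl azide. Sampled at 1, 4 and 24 h, diluted with CH3CN, spun and filtered. Isocratic RP-HPLC with fluorescence ex 340/em 535 nm. Dansyl amide peak quantified against NaHS calibration as H2S index. At least triplicate.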
# [4] = Half life of compound in pre-heated DMEM at 200 uM at 37 degC by RP-HPLC analysis; format: physicochemical; how it was run: as §1
# [5] = Half life of compound assessed as human serum esterase-mediated degradation at 100 uM by RP-HPLC analysis; format: ADME
# How it was run: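 10 mM DMSO stock added to human serum pre-warmed to 37 °C, giving 100 μM final. Samples taken over time and deproteinized with equal volume acetonitrile/0.1% HCOOH, then spun 2150 g 10 min and filtered. Analysed by RP-HPLC against 1–200 μM calibration. t1/2 from one-phase exponential decay fit, at least triplicate.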
# [6] = Induction of H2S release from compound in DMEM at 100 uM incubated for 1 to 24 hrs using DNS-Az by fluorimetric assay-based HPLC analysis; format: physicochemical; how it was run: as §2
# Serum = experiment: Induction of H2S release from compound in human serum at 100 uM incubated for 1 to 24 hrs using DNS-Az by fluorimetric assay-based HPLC analysis; format: functional; how it was run: as §2
# H9c2 [7] = experiment: Drug uptake in rat H9c2 cells at 5 uM incubated for 24 hrs by fluorimetrical analysis; format: ADME, cell-based; settings: h9c2, 24 h
# How it was run: (§3)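 Intracellular drug measured after 24 h exposure to 5 μM. Cell lysates read fluorimetrically at ex 475/em 553 nm with cell-free blank subtracted. Converted by calibration curve to nmol drug/mg cell protein. Duplicate, n = 3, mean ± SD.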
# H9c2 [8] = experiment: Cytotoxicity in rat H9c2 cells at 5 uM incubated for 24 hrs by LDH release-based spectrofluorimetrical analysis relative to control; format: cell-based; settings: h9c2, 24 h
# How it was run: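 Cells exposed 24 h to 5 μM drug in DMEM with 10% FBS at 37 °C, 5% CO2. Medium spun 12,000 × g 5 min. Cells sonicated in 82.3 mM triethanolamine phosphate-HCl pH 7.6. LDH in medium and lysate followed 6 min at 340 nm. Extracellular LDH reported as % of total dish activity, duplicate, n = 3, mean ± SD.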
# H9c2 [9] = experiment: Cytotoxicity in rat H9c2 cells assessed as intracellular ROS accumulation at 5 uM incubated for 24 hrs by DCFDA-AM probe-based fluorimetrical analysis relative to control; format: cell-based; settings: h9c2, 24 h
# How it was run: (§4)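 After 24 h at 5 μM, 1×10^6 cells in 0.5 mL PBS were loaded with 5 μM DCFDA-AM for 30 min at 37 °C, spun and resuspended. Fluorescence read at ex 492/em 517 nm, expressed as nmol ROS/mg cell protein. Duplicate, n = 3, mean ± SD.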
# H9c2 [10] = experiment: Cytotoxicity in rat H9c2 cells assessed as intracellular ROS accumulation at 5 uM incubated for 24 hrs in presence of hydroxocobalamin by DCFDA-AM probe-based fluorimetrical analysis relative to control; format: cell-based; settings: h9c2, 24 h
# How it was run: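 H9c2 cells held 24 h with 5 μM drug plus 100 μM hydroxocobalamin, then loaded with 5 μM DCFDA-AM for 30 min at 37 °C. Fluorescence read at 492/517 nm, expressed as nmol ROS/mg protein. Duplicate, n = 3.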
# H9c2 [11] = experiment: Cytotoxicity in rat H9c2 cells at 5 uM incubated for 24 hrs in presence of NAC by LDH release-based spectrofluorimetrical analysis relative to control; format: cell-based; settings: h9c2, 24 h
# U2OS [12] = experiment: Induction of intracellular ROS accumulation in human U2OS cells at 5 uM incubated for 24 hrs by DCFDA-AM probe-based fluorimetrical analysis relative to control; format: functional, cell-based; how it was run: as §4
# U2OS [13] = experiment: Drug uptake in human U2OS cells at 5 uM incubated for 24 hrs by fluorimetrical analysis; format: ADME, cell-based; how it was run: as §3
# [14] = Drug uptake in human U2OS/DX30 cells at 5 uM incubated for 24 hrs by fluorimetrical analysis; format: ADME, cell-based; how it was run: as §3
# [15] = Drug uptake in human U2OS/DX100 cells at 5 uM incubated for 24 hrs by fluorimetrical analysis; format: ADME, cell-based; how it was run: as §3
# [16] = Drug uptake in human U2OS/DX580 cells at 5 uM incubated for 24 hrs by fluorimetrical analysis; format: ADME, cell-based; how it was run: as §3
# U2OS [17] = experiment: Increase in intracellular ROS accumulation in human U2OS/DX30 cells at 5 uM incubated for 24 hrs in presence of hydroxocobalamin by DCFDA-AM probe-based fluorimetrical analysis relative to control; format: functional, cell-based
# How it was run: (§5)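 Cells grown in DMEM with 10% FBS at 37 °C, 5% CO2, resistant variants selected in 30, 100 or 580 ng/mL doxorubicin; treated 24 h with 5 μM drug plus 100 μM hydroxocobalamin. 1×10^6 cells loaded 30 min at 37 °C with 5 μM DCFDA-AM in PBS; fluorescence at ex 492/em 517 nm, expressed as nmol ROS/mg protein; duplicates, n = 3.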
# U2OS [18] = experiment: Increase in intracellular ROS accumulation in human U2OS/DX580 cells at 5 uM incubated for 24 hrs in presence of hydroxocobalamin by DCFDA-AM probe-based fluorimetrical analysis relative to control; format: functional, cell-based; how it was run: as §5
# U2OS [19] = experiment: Activity at PgP in human […] cells assessed as Vmax measured per mg of protein incubated for 20 mins by fluorimetrical analysis; format: cell-based
# How it was run: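 U-2OS/DX580 cells exposed 20 min to 0-50 μM drug, washed, intracellular doxorubicin read fluorimetrically; parallel dishes left a further 10 min at 37 °C before reading. Efflux rate (difference, nmol extruded/min/mg cell protein) plotted against initial concentration; Vmax and Km fitted. Means ± SD, n = 3.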
# U2OS [20] = experiment: Induction of intracellular ROS accumulation in human U2OS/DX100 cells at 5 uM incubated for 24 hrs by DCFDA-AM probe-based fluorimetrical analysis relative to control; format: functional, cell-based; how it was run: as §4
# U2OS [21] = experiment: Induction of intracellular ROS accumulation in human U2OS/DX30 cells at 5 uM incubated for 24 hrs by DCFDA-AM probe-based fluorimetrical analysis relative to control; format: functional, cell-based; how it was run: as §4
# U2OS [22] = experiment: Induction of intracellular ROS accumulation in human U2OS/DX580 cells at 5 uM incubated for 24 hrs by DCFDA-AM probe-based fluorimetrical analysis relative to control; format: functional, cell-based; how it was run: as §4
# U2OS [23] = experiment: Increase in intracellular ROS accumulation in human U2OS cells at 5 uM incubated for 24 hrs in presence of hydroxocobalamin by DCFDA-AM probe-based fluorimetrical analysis relative to control; format: functional, cell-based; how it was run: as §5
# U2OS [24] = experiment: Increase in intracellular ROS accumulation in human U2OS/DX100 cells at 5 uM incubated for 24 hrs in presence of hydroxocobalamin by DCFDA-AM probe-based fluorimetrical analysis relative to control; format: functional, cell-based; how it was run: as §5
inhibition [1],Stability [2],Activity [3],half-life at 200 µM [4],half-life at 100 µM [5],Activity [6],Drug uptake (H9c2 [7]),Drug uptake (U2OS [13]),Drug uptake [14],Drug uptake [15],Drug uptake [16],SMILES,Activity (Serum),Activity (H9c2 [8]),Activity (H9c2 [9]),Activity (H9c2 [10]),Activity (H9c2 [11]),Activity (U2OS [12]),other results
inactive,Unstable,Not Active,< 0.0167 h,0.183 h,Not Active,Active,–,–,–,–,C=CCSCC(NC(C)=O)C(=O)OCC(=O)[C@]1(O)Cc2c(O)c3c(c(O)c2[C@@H](O[C@H]2C[C@H](N)[C@H](O)[C@H](C)O2)C1)C(=O)c1c(OC)cccc1C3=O.Cl (some centres not stated),inactive,Non-toxic,Non-toxic,Toxic,Non-toxic,inactive,–
inactive,Stable,Not Active,5.6 h,3.8 h,Not Active,Active,Active,Active,Active,Active,C=CCSSCCC(=O)OCC(=O)[C@]1(O)Cc2c(O)c3c(c(O)c2[C@@H](O[C@H]2C[C@H](N)[C@H](O)[C@H](C)O2)C1)C(=O)c1c(OC)cccc1C3=O.Cl,Active,Toxic,Non-toxic,Toxic,–,inactive,–
–,–,–,–,–,–,–,–,–,–,–,COC(=O)c1ccc(C(N)=S)cc1,–,Toxic,–,–,–,–,–
inactive,Unstable,Not Active,0.283 h,0.283 h,Not Active,Active,–,–,–,–,COc1cccc2c1C(=O)c1c(O)c3c(c(O)c1C2=O)C[C@@](O)(C(=O)COC(=O)c1csc(=S)s1)C[C@@H]3O[C@H]1C[C@H](N)[C@H](O)[C@H](C)O1.Cl,Active,Non-toxic,Non-toxic,Toxic,Non-toxic,inactive,–
inactive,Stable,Not Active,3.4 h,0.633 h,Not Active,Active,Active,Active,Active,Active,COc1cccc2c1C(=O)c1c(O)c3c(c(O)c1C2=O)C[C@@](O)(C(=O)COC(=O)c1ccc(C(N)=S)cc1)C[C@@H]3O[C@H]1C[C@H](N)[C@H](O)[C@H](C)O1.Cl,Active,Toxic,Non-toxic,Toxic,–,inactive,–
inactive,Unstable,Not Active,0.267 h,0.05 h,Not Active,Active,–,–,–,–,COc1cccc2c1C(=O)c1c(O)c3c(c(O)c1C2=O)C[C@@](O)(C(=O)COC(=O)COc1ccc(-c2cc(=S)ss2)cc1)C[C@@H]3O[C@H]1C[C@H](N)[C@H](O)[C@H](C)O1.Cl,Active,Non-toxic,Non-toxic,Toxic,Non-toxic,inactive,–
inactive,Stable,Active,21.5 h,4.6 h,Active,Active,Active,Active,Active,Active,COc1cccc2c1C(=O)c1c(O)c3c(c(O)c1C2=O)C[C@@](O)(C(=O)COC(=O)c1ccc(-c2cssc2=S)cc1)C[C@@H]3O[C@H]1C[C@H](N)[C@H](O)[C@H](C)O1.Cl,Active,Non-toxic,Non-toxic,Toxic,Non-toxic,inactive,Activity (U2OS [17]): Active; Activity (U2OS [18]): Active; Activity (U2OS [20]): inactive; Activity (U2OS [21]): inactive; Activity (U2OS [22]): inactive; Activity (U2OS [23]): Active; Activity (U2OS [24]): Active
–,–,–,–,–,–,–,–,–,–,–,C=CCSSCCC(=O)OCC,–,Toxic,–,–,–,–,–

SMILES,inhibition [1],Stability [2],Activity [3],half-life at 200 µM [4],half-life at 100 µM [5],Activity [6],Drug uptake (H9c2 [7]),Drug uptake (U2OS [13]),Drug uptake [14],Drug uptake [15],Drug uptake [16],Activity (Serum),Activity (H9c2 [8]),Activity (H9c2 [9]),Activity (H9c2 [10]),Activity (H9c2 [11]),Activity (U2OS [12]),other results
COc1cccc2c1C(=O)c1c(O)c3c(c(O)c1C2=O)C[C@@](O)(C(=O)COC(=O)c1ccc(-c2ssc(=S)c2-c2ccccc2)cc1)C[C@@H]3O[C@H]1C[C@H](N)[C@H](O)[C@H](C)O1.Cl,inactive,Stable,Not Active,> 24 h,2.8 h,Not Active,Active,Active,Active,Active,Active,Active,Non-toxic,Non-toxic,Toxic,Non-toxic,inactive,Activity (U2OS [17]): Active; Activity (U2OS [18]): Active; Vmax (U2OS [19]): 10.2 nmol/min/mg; Activity (U2OS [20]): inactive; Activity (U2OS [21]): inactive; Activity (U2OS [22]): inactive; Activity (U2OS [23]): Active; Activity (U2OS [24]): Active
